APOBEC3G inh – blocks human APOBEC3G single-stranded DNA deamination | Q9HC16 | inhibition, % at 20 µM | AID 493012 | recombinant A3G, ssDNA deamination FAM/TAMRA fluorescence | 330,000 tested, 0.28% active;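 active means inhibition of at least 40% at 20 µM, with no more than 30% in the related APOBEC3A deaminase screen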
Target sequence (Q9HC16 whole entry, looked up): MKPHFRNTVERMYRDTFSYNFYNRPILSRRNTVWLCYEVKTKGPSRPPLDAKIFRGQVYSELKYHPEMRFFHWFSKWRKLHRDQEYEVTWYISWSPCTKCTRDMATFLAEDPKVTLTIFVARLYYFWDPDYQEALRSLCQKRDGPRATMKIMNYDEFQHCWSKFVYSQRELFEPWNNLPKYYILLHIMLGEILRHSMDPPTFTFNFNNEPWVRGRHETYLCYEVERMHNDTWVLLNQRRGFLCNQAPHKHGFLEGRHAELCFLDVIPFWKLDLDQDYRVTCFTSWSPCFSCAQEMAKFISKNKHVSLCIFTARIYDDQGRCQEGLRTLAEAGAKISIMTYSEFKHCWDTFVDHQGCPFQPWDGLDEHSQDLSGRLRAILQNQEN
Keap1-Nrf2 PPI – inhibitors of human Keap1-Nrf2 protein-protein interaction | Q14145 | Keap1 Kelch-Nrf2 peptide fluorescence polarization, 1536-well | inhibition, % at 9.4 µM | 340,000 tested, 0.15% active | AID 504523; in the data active means inhibition above about 12%;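 further: human Keap1 Kelch domain with fluorescein labeled Nrf2 9mer peptide probe; higher means more block of Keap1 binding to Nrf2 peptide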
CAL PDZ FP-1 – blocks peptide binding to human CAL PDZ domain. Q9HD26. purified CAL PDZ, TMR-peptide fluorescence polarization, 1 h. inhibition, % at 20 µM. 330,000 tested, 0.02% active. AID 504414;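 active means highest replicate inhibition of at least 40%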
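Test system: tagged CAL PDZ domain / Buffer or medium: sodium phosphate/NaCl buffer pH 7.4 with TCEP, IgG, Thesit / Reagent: TMR-labelled reporter peptide T*-PRC34 bound in PDZ groove / Compound dosing: single point, 20 µM / Schedule: 1 h incubation at room temperature before polarization reading / Technique: fluorescence polarization (mP) / Benchmarks: unlabelled peptide, DMSO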
APOBEC3A inh – human APOBEC3A DNA deaminase inhibition; recombinant A3A, FAM/TAMRA ssDNA deamination fluorescence; inhibition, % at 20 µM; 330,000 tested, 0.41% active;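 active means at least 40% inhibition at 20 µM here, with at most 30% in a related deaminase screen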
LANA DNA inh – inhibitors of KSHV LANA C-terminal domain DNA binding | MBP-C-LANA/FAM-LBS DNA binding, fluorescence polarization | inhibition, % at 9 µM | 340,000 tested, 0.078% active | AID 504423;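 active means highest replicate inhibition at or above 60% at 9 µM, even if other replicates fall short; inactive means all replicates below 60% inhibition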
CAL PDZ FP-2 – blocks peptide binding to the human CAL PDZ domain; inhibition, % at 24.9 µM; 300,000 tested, 0.92% active; AID 602252; purified CAL PDZ, TMR-peptide fluorescence polarization, 1 h;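 active means mean inhibition of at least 30% with at least half of replicates also reaching 30%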
APOBEC3A confirm – confirmation of human APOBEC3A DNA deaminase inhibitors; 1,400 tested, 63% active; inhibition, % at 20 µM; recombinant A3A, ssDNA deaminase UDG fluorescence assay; AID 493151; shares compounds with APOBEC3A inh;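 active means inhibition reaching a set limit, 80% of the first screen's cutoff, at 20 µM in any replicate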
UDG ctr A3A – counter-screen for APOBEC3A inhibitors: UDG; 1,000 tested, under 10 active; AID 504714; inhibition, % at 20 µM; UDG counterscreen, FAM/TAMRA uracil oligo fluorescence; shares compounds with APOBEC3A inh; call rule not given here
Hits are given with their value; – = inactive; · = no result shown. Shown are actives, neighbours in structure and some others; about 1.7% of the full set was active somewhere.

SMILES | APOBEC3G inh | Keap1-Nrf2 PPI | CAL PDZ FP-1 | APOBEC3A inh | LANA DNA inh | CAL PDZ FP-2 | APOBEC3A confirm | others
O=C(Cn1nnc2ccccc21)OCC(=O)c1ccc(Cl)c(Cl)c1 | – | – | · | 41 | – | – | –
CCCC[n+]1ccn(-c2nc3c([N+](=O)[O-])cccc3n2C)c1 | – | – | – | 68 | – | – | 78
CC1C(=O)C(C)(C)C(=O)OC1c1ccc([N+](=O)[O-])cc1 (centres undefined) | – | – | – | – | – | – | ·
Cc1c(Cl)cccc1NC(=O)CNC(=O)c1ccc2c(c1)OCCO2 | – | – | – | 51 | – | – | 41 | UDG ctr A3A=–
Cc1ccc(C(=O)N2CCOCC2)c(F)c1F | – | – | – | – | – | · | ·
CCCCNC(=O)[C@H]1C[C@H]1[C@@H](O)[C@H](CO)NC(=O)[C@H](Cc1ccccc1)NC(=O)OC(C)(C)C | – | – | – | 66.1 | – | – | – | UDG ctr A3A=–
COc1ccc(/C(N)=N/OC(=O)C2CCC(=O)N2S(=O)(=O)c2ccc(C)cc2)cc1OC (centres undefined) | – | – | – | – | – | – | ·
CN(Cc1ccccc1)C(=O)c1ncn(C)c1C(=O)N(C)Cc1ccccc1 | – | – | – | 60 | – | – | 67 | UDG ctr A3A=–
Cc1ccc(Cl)cc1N1CCN(S(=O)(=O)c2ccc3c(c2)oc(=O)n3C)CC1 | – | – | – | – | – | – | ·
Cc1ccc(OC(C)C(=O)Nc2ccc3c(c2)n(C)c(=O)n3C)c(C)c1 (centres undefined) | – | – | – | 84.4 | – | – | –
O=C1c2ccccc2C(O)(c2ccccc2)N1c1ccncc1 (centres undefined) | – | – | – | – | – | – | ·
CCN1/C(=C\C(C)=O)Sc2ccc(OC)cc21 | – | – | – | 58.1 | – | – | 66.5 | UDG ctr A3A=–
C[C@H](O)c1[nH]c2cc(F)ccc2c1[C@H](C)O | – | – | – | – | – | – | ·
Cc1c(NC(=O)c2cc(-n3cnnc3)ccc2Cl)cccc1-c1nc2ccccc2o1 | – | – | – | 46 | – | – | 64 | UDG ctr A3A=–
COc1ccc2c(c1)CCc1sc(NC(=O)c3ccc(C)cc3)nc1-2 | – | – | – | 50.0 | – | – | –
CC(C)CC(=O)Nc1c2c(nn1-c1cccc(Cl)c1)CS(=O)C2 (centres undefined) | – | – | – | – | – | · | ·
Cc1ccc(NC(=O)CN(c2ccccc2F)S(C)(=O)=O)cc1 | – | – | – | 51.7 | – | – | –
CN(C)S(=O)(=O)c1cccc(CNCC2COc3ccccc3O2)c1 (centres undefined) | – | – | – | – | – | – | ·
CCc1n(CC(O)COCc2ccccc2)c2ccccc2[n+]1C (centres undefined) | – | – | – | 58.5 | – | – | 78.5 | UDG ctr A3A=–
COc1cc(C(=O)NCc2ccco2)c(Br)c(OC)c1OC | – | – | – | 51.1 | – | – | – | UDG ctr A3A=–
COc1cc(/C=C/c2noc(-c3ccccc3O)n2)ccc1OC(C)=O | – | – | – | – | – | – | ·
Cc1ccc2nc3c(cc(C(=O)NC4CCCC4)c(=N)n3C3CCCCC3)c(=O)n2c1 | – | – | – | – | – | – | ·
OCCCNC(=S)Nc1ccc(Oc2ccccc2)cc1 | – | – | – | – | – | – | ·
O=C(Cc1cccs1)Nc1nnc(Cc2ccccc2)s1 | – | – | – | 64 | – | – | 46 | UDG ctr A3A=–
COC(=O)C1=C(C)N(Cc2ccccc2)C(=NCC(C)C)N[C@H]1c1cccc(C(F)(F)F)c1 | – | – | – | 48.5 | – | – | 74.8 | UDG ctr A3A=–
COC(=O)c1c(NC(=O)CN2CCC3(O)CCCCC3C2c2ccc(OC)cc2OC)sc(C)c1C (centres undefined) | – | – | – | – | – | – | ·
CC(C)NC(=O)NC(=O)COC(=O)c1ccccc1O | – | – | – | – | – | – | ·
COC(=O)/C=C1/S/C(=N/NC(=O)c2ccccc2C)NC1=O | – | – | – | 53.4 | – | – | – | UDG ctr A3A=–
c1ccc(COc2ncnc3c2ncn3CCCNCCN2CCOCC2)cc1 | · | – | – | · | – | – | ·

Bioassay records: PubChem BioAssay, several laboratories
